# Screening data: PubChem BioAssay, Broad Institute
# ERp5 block – ERp5 (human) disulfide isomerase inhibition; ERp5 insulin aggregation, absorbance 650 nm, 90 min; inhibition, % at 9.99 µM; 350,000 tested, 0.05% active; Q15084; AID 651711;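 active means mean replicate inhibition above about 25%, with every replicate also reaching it, limit read from the data, passing the limit was not always enough; inconclusive means only one of those two criteria met; inactive means neither criterion met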
# Target sequence (Q15084 whole entry, looked up): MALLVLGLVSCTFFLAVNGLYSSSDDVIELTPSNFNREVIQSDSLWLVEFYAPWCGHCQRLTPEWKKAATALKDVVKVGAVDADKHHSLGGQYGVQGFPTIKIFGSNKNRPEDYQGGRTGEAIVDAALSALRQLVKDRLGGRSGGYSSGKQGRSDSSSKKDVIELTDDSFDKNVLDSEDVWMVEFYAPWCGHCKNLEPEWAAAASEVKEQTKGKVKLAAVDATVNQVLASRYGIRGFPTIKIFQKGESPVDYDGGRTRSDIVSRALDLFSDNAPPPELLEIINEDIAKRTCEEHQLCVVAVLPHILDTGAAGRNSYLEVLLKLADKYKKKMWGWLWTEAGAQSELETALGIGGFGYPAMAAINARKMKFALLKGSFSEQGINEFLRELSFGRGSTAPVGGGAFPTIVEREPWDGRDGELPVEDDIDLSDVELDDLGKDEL
# SIRT5 block – inhibitors of human sirtuin-5 desuccinylase; Purified SirT5, succinyl-peptide AMC, trypsin-coupled fluorescence; inhibition, % at 15 µM; 330,000 tested, 1.1% active; AID 652115; in the data active means inhibition above about 15%; inconclusive means no clear call, values can overlap the other calls
# FN deposit inh – fibronectin deposition inhibition. AH1F fibroblasts, Alexa488-fibronectin deposition fluorescence, overnight. inhibition, % at 12.6 µM. 350,000 tested, 0.086% active. AID 743247;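 active means mean inhibition across replicates of 30% or more, regardless of how many single replicates reach that level; inconclusive means mean under 30% yet at least half of replicates reach 30%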;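 further: positive control wells lacked labelled fibronectin entirely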
#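 material = AH1F fibroblast monolayer depositing Alexa488-labelled fibronectin into matrix | amount = 10000 AH1F cells/well | buffer or medium = DMEM plus 2% serum, read in PBS | incubation = 1 h cell adhesion before compound, then overnight fibronectin incubation | detection = fluorescence at 485 nm excitation, 525 nm emission | evaluation = percent inhibition as loss of matrix-bound fibronectin fluorescence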
# PDI inh – PDI (human) enzyme inhibition | P07237 | PDI insulin aggregation turbidity, A650, 90 min | inhibition, % at 10 µM | 350,000 tested, 0.052% active;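 active means mean inhibition across replicates of 30% or more, whatever share of single replicates reach that level; inconclusive means mean inhibition below 30% while every single replicate reaches 30%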
# MLL AF4-AF9 inh – blocks AF4 peptide binding to human AF9; P42568; AlphaScreen, biotin-AF4 peptide binding to FLAG-AF9; inhibition, % at 10 µM; 350,000 tested, 0.47% active; AID 651704;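 active means every replicate reaching a set inhibition limit, whatever the replicate mean, cut at about 25% in these data; inconclusive means mean inhibition reaches that limit but some replicates miss it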;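 further: 0% = plate neutral control median and 100% = total signal loss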
# AlphaScreen intf – counter-screen: AlphaScreen signal interference; signal luminescence; AC50, µM (doses to about 12 µM), without a hit: at the highest dose activity change, negative = inhibition; shares compounds with MLL AF4-AF9 inh; 530 tested, 45% active; cut-off not given, nearly all actives have AC50 up to about 14 µM
# Numbers without * were called inactive; ? = inconclusive; · = no result given; ! = not active in a repeat. Compounds with a hit are over-represented: about 1.3% of the library has one in this group of screens.
SMILES,ERp5 block,SIRT5 block,FN deposit inh,PDI inh,MLL AF4-AF9 inh,AlphaScreen intf
CC1CCC(C(C)C)C(OC(=O)Cn2c(COc3ccccc3)[n+](C)c3ccccc32)C1 (stereo not drawn),-3.6,2.5,1.6,0.5,25.2*,·
COc1ccc(C2SCC(=O)Nc3c2c(=O)[nH]n3C2CCCCCC2)cc1 (stereo not drawn),·,·,-1.0,1.6,·,·
CCC1CN2CCc3cc(OC)c(OC)cc3C2CC1CC1NCCc2c1[nH]c1ccc(O)cc21 (stereo not drawn),13.7,·,11.5,-1.1,?,-26.0%
COC(=O)C1=C(c2ccc(F)cc2OCc2ccccc2)C[C@@H]2CC[C@H]1N2C(=O)N1CCC(O)(c2ccc(Cl)cc2)CC1,-3.5,·,1.6,1.7,-62.2,·
Cc1c(P(=S)(c2ccccc2)c2ccccc2)[n+]2ccccc2n1C,7.6,11.7,1.4,-0.7,66.4*!,-14.3%
CNc1cc(Cl)c2nonc2c1[N+](=O)[O-],-5.6,3.4,48.6*,13.3,-3.8,·
COC(=O)C1=C(c2cc3ccccc3o2)C[C@@H]2CC[C@H]1N2C(=O)NCc1ccccc1,1.7,0.8,-7.2,1.5,8.8,·
CC(=O)OC1CCC2(C)C(CC(=O)C3C2CCC2(C)C(OC(C)=O)CCC32)C1 (stereo not drawn),1.7,-2.2,-10.1,3.4,1.4,·
NCCc1c(Cc2ccccc2)[nH]c2ccccc12,-0.2,-0.6,-16.5,10.3,3.6,·
CCC(=NCCCN(CC)CC)c1c(O)n(C2CCCCC2)c(=O)[nH]c1=O,·,·,15.5,-2.0,·,·
O=c1[nH]c2ccccc2n1C1CCN(C(c2nnnn2C2CCCC2)C2CC2)CC1 (stereo not drawn),-0.2,1.7,7.8,·,6.3,·
CN1CCN(c2ccc(N)cc2Cl)CC1,4.1,0.6,10.4,-7.3,88.1*,5.43µM*
Cc1ccccc1N1C(=O)NC(=O)/C(=C\c2cnn(-c3ccccc3)c2)C1=O,6.4,19.7*,-0.7,2.2,-2.3,·
CCN(CCCl)c1cc(CN(C)C)cc(NC(=O)c2ccc(C(=O)Nc3cc(CN(C)C)cc(N(CC)CCCl)c3)cc2)c1,1.0,-6.2,5.3,10.5,70.3*,2.54µM*
CSCCC(c1nnnn1C1CCCCC1)N1CCC(n2c(=O)[nH]c3ccccc32)CC1 (stereo not drawn),-2.4,4.0,6.3,·,33.9*,-17.9%
O=c1[nH]c2ccccc2n1C1CCN(C(c2nnnn2C2CCCCC2)C2CC2)CC1 (stereo not drawn),2.3,-1.9,-10.7,·,36.0*,-10.8%
O=C(c1ccccc1)N1Cc2cc(Br)ccc2-n2nncc2C1,6.7,0.7,-4.1,·,·,·
N=C1c2ccccc2CN1NC(=O)c1ccc(Br)o1,2.2,-16.9,9.4,0.4,-4.4,·
O=C1C2CCCN2C(c2cccnc2)N1c1nccs1 (stereo not drawn),·,·,-10.1,-2.8,·,·
CC(C)OC(=O)c1c(N)n(Cc2ccco2)c2nc3ccccc3nc12,·,·,·,-0.6,·,·
COc1ccc2[nH]c(C)c(CCNCc3cn(C)c4ccccc34)c2c1,·,-1.5,0.6,2.8,50.9*,·
N#Cc1cn(C2OC(CO)C(O)C2O)c2ncnc(N)c12 (stereo not drawn),6.8,1.2,7.2,-2.5,-2.4,·
NC(=O)c1cn(C2OC(CO)C(O)C2O)c2ncnc(N)c12 (stereo not drawn),3.2,-0.9,52.7*,-4.7,-1.5,·
CCCC(C)C(=O)NC1CCSC1=O (stereo not drawn),·,·,7.5,6.2,·,·
Cc1[nH]c2ccccc2c1CCNCc1cccnc1,2.4,-0.9,-1.1,-2.3,17.5,·
COc1ccc2c(c1OC)CN1CCc3cc4c(cc3[C@H]1C2)OCO4,·,·,·,-0.9,·,·
Cc1[nH]c2ccc(OCc3ccccc3)cc2c1CCN,-1.6,-3.8,-6.3,-0.4,40.9*,-20.0%
